Measurements reported in ChEMBL document CHEMBL4513216, “Probing the Open Global Health Chemical Diversity Library for Multistage-Active Starting Points for Next-Generation Antimalarials” (ACS Infect Dis, 2020).

Assay: Toxicity liver stage against HepG2, at 10uM
Type: cell-based
Design: test concentration 10 uM, cell line HepG2-A16-CD81EGFP
Conditions: human, HepG2-A16-CD81EGFP cells; read-out: INHIBITION
Summary of the method: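 Uninfected HepG2-A16-CD81EGFP cells, 3 × 10^3 per well, 1536-well, plated on prespotted compound at 10 μM final, parasite-free screening media added to match infected plates; puromycin 10 μM positive, DMSO 0.5% negative; run in parallel with 48 h PbLuc assay at 37 °C, 5% CO2; viability by CellTiter-Glo luminescence, normalized to controls.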

Compound	cytotoxicity at 10 µM [%]
Cc1cccc(OC2CCN(C(=O)NCc3cc[nH]n3)CC2)c1C	7.41
Cc1nc(NC(=O)c2c(-n3cnnn3)sc3c2CCC3)sc1C	5.95
CCCSc1nn(CCN(C)C)c2nc3sc(C)c(CC)c3c(=O)n12	16.4
CC(C)n1ncc2c1NC(=O)CC21C(=O)Nc2cc(Cl)cc(Cl)c21 (stereo not drawn)	19.1
Nc1nc2c(c(NC(=O)Nc3cccc(Cl)c3)n1)CCCC2	-2.8
O=S(=O)(c1ccc(Cl)s1)N1CCN(Cc2nc(-c3ccco3)cs2)CC1	47.6
CCc1cnc(N2CC[C@@H]3CN(C(=O)c4ccco4)CCO[C@@H]3C2)nc1	9.22
CC(C)CNc1nc2c(cc1C(=O)NCC1CC1)CCNCC2	-2.79
CCS(=O)(=O)N1CCc2ccc(NC(=O)Nc3cccc(SC)c3)cc21	37.7
Cc1cc(C)n(C2=NC(NCCC(C)C)c3c(sc4c3CCCC4)N2)n1 (stereo not drawn)	25
CCc1ccc(-c2cc(C(F)(F)F)nc(N3CCC(N)CC3)n2)cc1	91.5
Cc1nn(C)c2c(=O)n(C(C)C)c(NCCc3ccccc3)nc12	65.3
CC(C)Nc1cc(-c2c[nH]nc2C2CCN(C(=O)C3CC3)C2)ccn1 (stereo not drawn)	85
COc1ccc(CC(=O)NC(C)c2nc3cccnc3n2C(C)C)cc1 (stereo not drawn)	-11.7
Cc1ncc(CN2CCOC(c3ccc(-c4ccccc4F)cn3)C2)s1 (stereo not drawn)	-35.7
CN(C)C(=O)C1CN(Cc2ccccn2)CCN(S(C)(=O)=O)C1 (stereo not drawn)	26.9
Cc1cc(-c2cnc(NCc3ccncc3)nc2C(C)C)on1	59.7
CC(C)NC(=O)c1cc(-c2ccc(S(C)(=O)=O)cc2)c2cnn(C)c2n1	8.3
O=c1c(Cc2ccc(Cl)cc2Cl)c(O)ccn1CC1CC1	13.6
CCN1CCC(NC(=O)CNC(C)Cn2cccn2)CC1 (stereo not drawn)	9.19
Cc1ccccc1CNc1ccc(S(N)(=O)=O)c(C(F)(F)F)c1	22.2
CCOCCOC(C)C(=O)Nc1nccn1Cc1ccccc1 (stereo not drawn)	3.94

Compound	cytotoxicity at 10 µM [%]
COCc1ccccc1NCc1csc(NC(C)=O)n1	-1.36
O=C(NCC(=O)N1CCN(c2ccccc2)CC1)c1sccc1C1CC1	-151
CCC(C)c1csc(NC(=O)Cc2csc(-c3nnc[nH]3)n2)n1 (stereo not drawn)	-29.6
COCC1CN(c2ccc(C#N)c(Cl)c2)CCO1 (stereo not drawn)	4.86
CCOc1ccc(-c2nc(CN(C)Cc3c(C)noc3C)cs2)cc1	38.6
Cc1nc(C)c(CNC(=O)N2CCN(c3ccc(Cl)cn3)CC2)s1	55.8
COc1c(Cl)cccc1NCc1csc(NC(C)=O)n1	57.8
COC(=O)CSCc1noc(-c2ccc(C)cc2)n1	4.13
CC(C)N(C)C(=O)c1ccc(CNc2ccncc2Cl)cc1	55.8
CCc1ncc(C(=O)NCCNc2ncnc3sccc23)s1	49.6
O=C(NCC1(O)CCSC1)c1ccoc1 (stereo not drawn)	-12.7
CCN(CC1CN(Cc2nc(C3CC3)no2)CCO1)c1cccnn1 (stereo not drawn)	14.9
c1cc(CNCc2ccnc(N3CCCC3)c2)c2c(c1)OCCCO2	26.6
O=C(CSc1nncs1)N1CCN(Cc2ccc(Cl)cc2)CC1	21.9
CCc1noc(C(C)N(C)CC(=O)Nc2ccc(Cl)c(C(F)(F)F)c2)n1 (stereo not drawn)	50.1
NC(=O)c1ccc(N2CCCCC2)c(NC(=O)c2ccc(F)cc2F)c1	-0.0472
CCc1nc(CN2CCCN(c3ncnc4ccsc34)CC2)no1	64.5
Cc1nc(CN2CCN(c3ncnc4ccccc34)CC2)no1	61.5
CC(C)(C)OC(=O)N1CCCc2ccc(NCc3cc[nH]c3)cc21	34.1
COc1ccccc1CN(C)C(=O)CN1CC(n2nc(C)cc2C)C1	21.3
CCCc1n[nH]c(C2CN(C(=O)CCCn3ccnc3C)CCO2)n1 (stereo not drawn)	6.03
N#Cc1cnc2ccccc2c1N1CCN(C(=O)C2CCC2)CC1	-2.3

Compound	cytotoxicity at 10 µM [%]
CN(CCN1CCCC1=O)S(=O)(=O)CC1CCCC1	10.4
CC1(C)CN=C(N2CCN(CCCN3CCOCC3)CC2)S1	-17.6
CN(CCc1cccc2ccccc12)Cc1nc(N)nc(N(C)C)n1	4.19
CN1CCN(C2CCN(c3ccnc(-c4ccccc4)n3)CC2)C1=O	59.7
c1nc(NCC2(N3CCOCC3)CCSC2)c2sccc2n1 (stereo not drawn)	59.7
O=S1(=O)CCN2C(=N1)Oc1ccc(S(=O)(=O)N3CCCC3)cc12	18.2
CS(=O)(=O)c1cccc(C(=O)NCC2(c3ccccc3)CC2)c1	1.47
Cc1ccc(-c2nc(CN(Cc3cccs3)C3CCS(=O)(=O)C3)cs2)o1 (stereo not drawn)	11.4
CC(C)CN1CCC(NC(C)c2ccccc2-n2cccn2)CC1 (stereo not drawn)	1.06
O=C(CN1CCCC(c2ccn[nH]2)C1)Nc1nc2c(s1)CCCC2 (stereo not drawn)	-43.3
NC(=O)c1ccc(N2CCCCC2)c(NC(=O)c2cc(Br)ccc2F)c1	-12.9
COc1cc(CN(C)C(=O)Cc2c(C)nn(C)c2C)ccc1OC(F)F	39.2
CC(C)NC(=O)C1CN(C(=O)N(C)C)CC12CCOCC2 (stereo not drawn)	-110
O=C(Nc1ccccc1)N1CCc2nc(C(=O)N3CCCC3)sc2CC1	11.3
CN(C)C(=O)CN1CCC2(COCc3cnc(-c4ccccc4)nc32)C1 (stereo not drawn)	-96.7
COc1cc(N2CC[C@@H](O)[C@@H]2Cc2ccccc2)ncn1	-52.1
O=C1O[C@@H]2CN(c3ccccn3)C[C@@H]2N1CCCc1ccc(F)cc1	-2.88
FC(F)(F)c1cccc(OC2CCN(Cc3c[nH]cn3)CC2)c1	-47.8
Cc1ccc(Sc2ccc(CN3CCC4(CCCNC4=O)C3)o2)cc1 (stereo not drawn)	-3.68
CCC(NC(=O)c1cc(CC(C)C)nn1C)c1cccc(C)n1 (stereo not drawn)	-116
Clc1ccccc1C1(c2ccnc(C3CCCC3)n2)CCNCC1	18.2
CNc1ccnc(N(C)Cc2cc(-c3cccs3)n[nH]2)n1	-4.57

Compound	cytotoxicity at 10 µM [%]
COc1ccnc(CN2CCCC(CCc3ccc(F)cc3)C2)c1OC (stereo not drawn)	50.4
CCc1nc2c(N3CCC4(CC3)CC(=O)N(CC(C)C)C4)ncnc2o1	16.2
Cc1nc(C2CCN(C)CC2)cc(N2CCOc3ccc(Cl)cc3C2)n1	-5.12
CCOc1ccc2[nH]c(=O)c(CN3CCN(S(N)(=O)=O)CC3)cc2c1	-6.39
Cc1cccnc1NCCNC(=O)c1cnc(-c2ccccn2)nc1O	26.4
CCCNC(=O)c1ccc(S(=O)(=O)NCC2(COC)CCCC2)cc1	-31.2
CC(C)c1cc(C(=O)NCCc2nc3c(s2)CCC3)n(C)n1	54.2
CCc1nc2c(NCC3COc4ccccc4C3)ncnc2o1 (stereo not drawn)	10.5
COc1ccccc1OC1CN(C(=O)c2c(C)nc3ccc(C)cn23)C1	-0.376
Cc1cc(C(=O)NC2CCCc3c2cnn3-c2cccc(C)c2C)[nH]n1 (stereo not drawn)	51.4
Cc1cc(CN(C)CC2CCCN(CCc3ccc(Cl)cc3)C2)[nH]n1 (stereo not drawn)	-12.5
C=Cc1ccc(CN2C(=O)C3(CCNCC3)Nc3ccccc32)cc1	3.39
Cc1nc(C(=O)N2CCN(c3ccc(Cl)c(Cl)c3)CC2)cs1	2.35
Cc1cccc2cc(CO)c(N3Cc4cnc(C(C)(C)C)nc4C3)nc12	10.6
CC(C)(C)n1ncc2c1NC(=O)CC2c1cccc(F)c1 (stereo not drawn)	-8.81
Cc1ccc(-c2noc(CN3CCC(N4CCNC4=O)CC3)n2)cc1	31
Cc1ccc(-c2noc(CN3CC(n4cc(C)cn4)C3)n2)cc1	-3.86
Cc1noc(NC(=O)c2cccc(Br)c2)n1	-5.3
CCCC1CCCN(Cc2csc(-c3ncccn3)n2)CC1 (stereo not drawn)	13.6
Cn1ncc(NCc2cccc(OCC(F)(F)F)c2)c(Cl)c1=O	22.1
COc1c(CNCc2ccnc(N3CCCCC3)c2)c(C)nn1C	10.1
CC1CN(CC2CCCCC2)CCN1c1ccc2nncn2n1 (stereo not drawn)	13.8

Compound	cytotoxicity at 10 µM [%]
Cc1nccn1CCCn1cncc1-c1ccc2c(c1)CCC(C)N2C (stereo not drawn)	-4.98
Cc1ccc(CN(CCCn2ccnc2)Cc2cc(F)ccc2F)s1	-13.2
Clc1cccc(N[C@H]2CCCN[C@H]2Cc2ccccc2)c1	89.4
COc1ccc(-c2ccc(C3CNCCO3)nc2)cc1 (stereo not drawn)	-8.88
O=C(N1CCOCC1)[C@@]12CCO[C@@H]1CCN(Cc1cccc(F)c1)C2	10.8
CCS(=O)(=O)N1C[C@@H]2CN(Cc3cccs3)CCO[C@@H]2C1	-138
CN(C)C(=O)c1n[nH]c2c1CN(Cc1nccs1)CC2	-150
Fc1cccc(O[C@@H]2C[C@H]3CN(Cc4ccncc4)CCN3C2)c1	-143
O=c1ccc2c(n1CC1CC1)CCC(NCc1cccs1)C2 (stereo not drawn)	-111
Cc1nccc(NCc2cncc3c2CCN(CC2CCOC2)C3)n1 (stereo not drawn)	-41.5
CCCS(=O)(=O)N1CCC2(CC1)CN(CC1CCOC1)c1ccccc12 (stereo not drawn)	-101
O=C(c1ccco1)N1C[C@@H]2CCN(c3cccnc3)C[C@@H]2C1	-68.3
COCCN1CCC2(CC1)CC(N1CCOCC1)c1cc(C)ccc12 (stereo not drawn)	-106
O=C(NCc1cccnc1)[C@@H]1CC[C@@H]2[C@@H](CCN2c2ncccn2)O1	-68
Cc1ccc(N2CCO[C@H]3CN(Cc4cccs4)C[C@H]32)nn1	-75.6
Cc1noc([C@H]2C[C@H]3OCC[C@H]3N(C3CCC3)C2)n1	-129
Cc1ccc(N2CCC3(CN(Cc4ccncc4)CCC3(F)F)C2)nn1 (stereo not drawn)	28.6
O=C(O)c1c(-c2cncnc2)ncc2c1CCN(Cc1cccnc1)C2	10.6
c1ccc(-c2cc(CN3C[C@H]4CC[C@@H](C3)N(CC3CCC3)C4)on2)cc1	3.27
COc1ccc(NS(=O)(=O)C=c2[nH]c(=O)n3cccc3c2=O)cc1Cl	-1.47
